The text below walks through data of ChEMBL document CHEMBL4004805, “Tacrine-resveratrol fused hybrids as multi-target-directed ligands against Alzheimer's disease” (Eur J Med Chem, 2017).

Data set [1] concerns Microglia. The data set can be described thus: Immunomodulatory activity in LPS-induced Wistar rat primary microglia cells assessed as decrease in iNOS expression at 10 to 50 uM after 24 hrs by Western blot method. Format: functional, cell-based. The gist of the method: (§1)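 Rat primary microglia or astrocytes were exposed 24 h to LPS with compound (0–50 µM), then lysed; protein was measured by Lowry. Immunoblots used anti-iNOS, anti-TREM2 or anti-MRC1 with GAPDH as loading control, read by ECL and densitometry. Values are % of LPS alone; mean ± SE of 3 experiments.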
In general terms: In western blotting, separated proteins are transferred to a membrane and probed.

The test system of data set [2] is Astrocyte. The data set can be described thus: Antineuroinflammatory activity against LPS-induced Wistar rat primary astrocytes assessed as decrease in nitrite production after 24 hrs by Griess method. Type of data set: functional, cell-based. The gist of the method: (§2)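 Microglia (shaken off) and astrocytes (trypsinized remainder) came from newborn Wistar rat cortical mixed glia grown 10–13 days. Cells were co-treated 24 h with LPS and compound (10–50 µM). Nitrite in the medium was measured by Griess reaction (sulfanilamide 5 mM, NEDA 40 mM) against a NaNO2 standard curve. Mean ± SE of 3 experiments, each at least in quadruplicate.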
On the technique in general: Nitrite, measured by Griess reagent, commonly stands in for NO production.

Data set [3] addresses Cholinesterase (Homo sapiens) (UniProt P06276). Put plainly: Inhibition of butyrylcholinesterase isolated from human plasma at 10 uM using butyrylthiocholine as substrate preincubated for 5 mins followed by substrate addition measured every 2 mins by Ellman's method. Put shortly: (§3)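 Buffer was 0.1 M potassium phosphate, pH 7.4, with DTNB and enzyme (10 µL of 2.0 units/mL stock) in a 100 µL mix. Substrate was iodide salt (20 µL of 0.01 M). Inhibitor range 10-3–10-9 M. Absorbance rise read at 412 nm, 37 °C. Each concentration run in triplicate. IC50 is the concentration giving 50% loss of activity. Screening done at 10 µM before IC50 work.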
For orientation: DTNB colorimetry detects thiols as they appear.

A short description of data set [4]: Antioxidant activity of the compound assessed as DPPH radical scavenging activity after 30 mins. Type of data set: functional. Put shortly:
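DPPH (0.2 mM solution) was mixed 1:1 in methanol with compound (10-3–10-6 M). After 30 min at laboratory temperature, absorbance was read at 517 nm. Triplicates per concentration; EC50 is the concentration giving a 50% decrease in DPPH activity.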

Data set [5] in a line: Neurotoxicity against Wistar rat primary cerebellar granule neurons assessed as decrease in cell survival at 5 to 50 uM after 24 hrs by MTT assay. Type of data set: toxicity, cell-based. Conditions: primary cerebellar granule neuron.
Data set [6] deals with T1, Acetylcholinesterase (Homo sapiens, UniProt P22303). Put plainly: Inhibition of acetylcholinesterase isolated from human red blood cells using acetylthiocholine as substrate preincubated for 5 mins followed by substrate addition measured every 2 mins by Ellman's method. Put shortly:
as §3

Another data set relates to HepG2. The data set can be described thus: Hepatotoxicity against human HepG2 cells assessed as decrease in cell viability at 5 to 50 uM after 24 hrs by MTT assay. Format: toxicity, cell-based. The conditions noted are these: hepg2, 24 h. Put shortly:
(§4)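 HepG2 cells in high-glucose DMEM with 10% FBS were seeded at 8 x 10^3 cells/well, then exposed to 0–50 µM compound for 24 h in serum-free medium. MTT (0.1 mg/mL) was added for 20 min at 37 °C in the dark, formazan dissolved in Tris-HCl/5% Triton X-100, absorbance read at 570 nm. Viability as % of control; mean ± SE, four experiments at least in quadruplicate.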

Data set [7] relates to Astrocyte. The data set can be described thus: Immunomodulatory activity in LPS-induced Wistar rat primary astrocytes assessed as decrease in iNOS expression at 10 to 50 uM after 24 hrs by Western blot method. Format: functional, cell-based. The gist of the method: as §1
The test system of data set [8] is Microglia. Put plainly: Antineuroinflammatory activity against LPS-induced Wistar rat primary microglia cells assessed as decrease in nitrite production after 24 hrs by Griess method. Format: functional, cell-based. The gist of the method:
as §2

Data set [9] concerns Primary glial cell. Put plainly: Immunomodulatory activity in LPS-induced Wistar rat primary glial cells assessed as decrease in TREME2 expression after 24 hrs by Western blot method. Format: functional, cell-based. Put shortly:
as §1

The test system of data set [10] is Primary glial cell. Put plainly: Immunomodulatory activity in LPS-induced Wistar rat primary glial cells assessed as decrease in MRC1 expression at 10 to 50 uM after 24 hrs by Western blot method. Type of data set: functional, cell-based. Put shortly: as §1
The target of data set [11] is Amyloid-beta precursor protein (Homo sapiens) (UniProt P05067). The data set can be described thus: Inhibition of amyloid beta 42 (unknown origin) self aggregation at 50 uM by ThT-based fluorometric method relative to control. The gist of the method: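 Pretreated Aβ42 (50 µM final) was incubated at 30 °C in 10 mM phosphate buffer pH 8.0 with 10 mM NaCl, with or without inhibitor (50 µM). Samples were then diluted in 50 mM glycine-NaOH pH 8.5 containing 1.5 µM ThT. Fluorescence (ex 446/em 490 nm) was scanned for 300 s, plateau values averaged minus ThT background, giving % inhibition.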
Amyloid-beta precursor protein (Homo sapiens), sequence (P05067 whole entry): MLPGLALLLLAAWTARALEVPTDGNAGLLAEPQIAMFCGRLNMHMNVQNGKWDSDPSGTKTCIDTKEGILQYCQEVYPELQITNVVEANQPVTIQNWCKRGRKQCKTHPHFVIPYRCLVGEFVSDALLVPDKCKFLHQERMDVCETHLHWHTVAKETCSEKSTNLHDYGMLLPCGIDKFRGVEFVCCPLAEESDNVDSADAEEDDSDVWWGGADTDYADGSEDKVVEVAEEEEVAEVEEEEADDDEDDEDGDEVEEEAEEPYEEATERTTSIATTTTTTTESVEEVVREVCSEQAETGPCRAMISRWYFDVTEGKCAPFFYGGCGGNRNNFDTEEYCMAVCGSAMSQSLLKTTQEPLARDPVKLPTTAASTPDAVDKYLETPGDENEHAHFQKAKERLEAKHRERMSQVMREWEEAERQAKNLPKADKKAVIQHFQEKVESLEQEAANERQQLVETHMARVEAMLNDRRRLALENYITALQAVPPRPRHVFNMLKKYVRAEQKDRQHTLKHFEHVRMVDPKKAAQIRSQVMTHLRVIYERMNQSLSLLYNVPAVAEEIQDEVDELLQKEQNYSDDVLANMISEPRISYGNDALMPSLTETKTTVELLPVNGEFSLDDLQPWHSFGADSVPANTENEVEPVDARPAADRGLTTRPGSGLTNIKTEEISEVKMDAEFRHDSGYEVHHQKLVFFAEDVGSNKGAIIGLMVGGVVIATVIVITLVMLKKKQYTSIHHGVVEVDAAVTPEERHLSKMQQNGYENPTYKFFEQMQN

Data set [12] deals with Primary glial cell. Put plainly: Immunomodulatory activity in LPS-induced Wistar rat primary glial cells assessed as decrease in TREME2 mRNA expression after 24 hrs. Type of data set: functional, cell-based.
The subject of data set [13] is Primary glial cell. The data set can be described thus: Immunomodulatory activity in LPS-induced Wistar rat primary glial cells assessed as decrease in iNOS mRNA expression after 24 hrs. Type of data set: functional, cell-based.
A short description of data set [14]: Neurotoxicity against Wistar rat primary cerebellar granule neurons assessed as decrease in cell survival at 25 to 50 uM after 24 hrs by MTT assay. Format: toxicity, cell-based. The conditions noted are these: primary cerebellar granule neuron.
The target of data set [15] is T1, Acetylcholinesterase. The data set can be described thus: Inhibition of acetylcholinesterase isolated from human red blood cells at 10 uM using acetylthiocholine as substrate preincubated for 5 mins followed by substrate addition measured every 2 mins by Ellman's method. Put shortly: as §3
In data set [16] the target is Acetylcholinesterase (Electrophorus electricus, UniProt O42275). The data set can be described thus: Displacement of propidium iodide from electric eel AChE by spectrofluorometric method. Put shortly: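 Back-titration of a preformed EeAChE (2 µM)–propidium iodide (8 µM) complex in 1.0 mM Tris-HCl pH 8.0, with inhibitor added stepwise (final 8–56 µM; methanol stock). Fluorescence read at 635 nm, excitation 535 nm. Blanks were run for propidium alone, inhibitor plus propidium, and enzyme alone. KD derived by the Taylor–Lappi treatment, taking propidium KD = 0.7 µM.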
Acetylcholinesterase (Electrophorus electricus, UniProt O42275), sequence (O42275 whole entry): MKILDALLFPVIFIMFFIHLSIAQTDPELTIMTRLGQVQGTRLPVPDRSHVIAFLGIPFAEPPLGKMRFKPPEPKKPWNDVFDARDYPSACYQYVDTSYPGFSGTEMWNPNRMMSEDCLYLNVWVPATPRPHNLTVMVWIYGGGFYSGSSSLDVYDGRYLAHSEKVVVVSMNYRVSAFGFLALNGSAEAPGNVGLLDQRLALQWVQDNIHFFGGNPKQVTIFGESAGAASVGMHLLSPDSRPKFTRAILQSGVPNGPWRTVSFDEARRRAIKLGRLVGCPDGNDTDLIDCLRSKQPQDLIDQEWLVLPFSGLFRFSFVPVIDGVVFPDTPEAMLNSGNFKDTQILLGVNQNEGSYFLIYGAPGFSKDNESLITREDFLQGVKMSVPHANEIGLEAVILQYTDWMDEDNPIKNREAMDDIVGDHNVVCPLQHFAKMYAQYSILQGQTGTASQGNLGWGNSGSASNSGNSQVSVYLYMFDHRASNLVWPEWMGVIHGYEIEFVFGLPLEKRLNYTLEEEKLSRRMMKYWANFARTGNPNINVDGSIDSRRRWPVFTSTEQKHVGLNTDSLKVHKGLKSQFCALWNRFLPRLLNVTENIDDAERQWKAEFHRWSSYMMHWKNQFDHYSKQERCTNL

The nature of data set [17]: Neurotoxicity against Wistar rat primary cerebellar granule neurons assessed as decrease in cell survival at 5 uM after 24 hrs by MTT assay. Type of data set: toxicity, cell-based. The conditions noted are these: primary cerebellar granule neuron. Put shortly:
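Cerebellar granule neurons came from 7-day-old Wistar rat pups, plated on poly-L-lysine in BME with 10% FBS and 25 mM KCl. Cytosine arabinoside (10 µmol/L) was added at 16 h. At 7 DIV, cells were moved to serum-free medium and exposed to 0–50 µM compound for 24 h. Survival was read by MTT at 570 nm as % of control; mean ± SE, four experiments at least in quadruplicate.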

Data set [18] has as its target Cholinesterase (Homo sapiens) (UniProt P06276). The data set can be described thus: Inhibition of butyrylcholinesterase isolated from human plasma up to 100 uM using butyrylthiocholine as substrate preincubated for 5 mins followed by substrate addition measured every 2 mins by Ellman's method. The gist of the method:
as §3

Data set [19] can be described thus: Hepatotoxicity against human HepG2 cells assessed as cell viability at 5 to 50 uM after 24 hrs by MTT assay relative to control. Type of data set: toxicity, cell-based. The conditions noted are these: read-out: Activity. Put shortly: as §4

Calls of active or inactive are those of the source. The calls are words filed in the database; no cut-off is given here.

Cholinesterase (Homo sapiens), sequence (P06276 whole entry): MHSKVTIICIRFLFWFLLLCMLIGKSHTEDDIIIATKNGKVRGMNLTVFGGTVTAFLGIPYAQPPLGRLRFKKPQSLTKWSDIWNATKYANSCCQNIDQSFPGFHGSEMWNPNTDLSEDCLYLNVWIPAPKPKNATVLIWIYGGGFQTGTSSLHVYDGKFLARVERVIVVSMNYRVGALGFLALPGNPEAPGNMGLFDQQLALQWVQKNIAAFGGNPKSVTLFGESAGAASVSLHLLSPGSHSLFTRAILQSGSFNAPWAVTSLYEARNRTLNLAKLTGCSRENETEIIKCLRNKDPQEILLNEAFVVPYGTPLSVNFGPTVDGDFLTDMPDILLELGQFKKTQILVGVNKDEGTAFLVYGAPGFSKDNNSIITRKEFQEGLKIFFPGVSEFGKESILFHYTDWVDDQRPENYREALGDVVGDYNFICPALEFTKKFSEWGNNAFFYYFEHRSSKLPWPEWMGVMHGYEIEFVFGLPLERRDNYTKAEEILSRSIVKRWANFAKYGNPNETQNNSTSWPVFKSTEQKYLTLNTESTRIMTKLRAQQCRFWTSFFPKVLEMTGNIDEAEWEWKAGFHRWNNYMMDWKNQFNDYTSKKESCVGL
T1 sequence (P22303 whole entry): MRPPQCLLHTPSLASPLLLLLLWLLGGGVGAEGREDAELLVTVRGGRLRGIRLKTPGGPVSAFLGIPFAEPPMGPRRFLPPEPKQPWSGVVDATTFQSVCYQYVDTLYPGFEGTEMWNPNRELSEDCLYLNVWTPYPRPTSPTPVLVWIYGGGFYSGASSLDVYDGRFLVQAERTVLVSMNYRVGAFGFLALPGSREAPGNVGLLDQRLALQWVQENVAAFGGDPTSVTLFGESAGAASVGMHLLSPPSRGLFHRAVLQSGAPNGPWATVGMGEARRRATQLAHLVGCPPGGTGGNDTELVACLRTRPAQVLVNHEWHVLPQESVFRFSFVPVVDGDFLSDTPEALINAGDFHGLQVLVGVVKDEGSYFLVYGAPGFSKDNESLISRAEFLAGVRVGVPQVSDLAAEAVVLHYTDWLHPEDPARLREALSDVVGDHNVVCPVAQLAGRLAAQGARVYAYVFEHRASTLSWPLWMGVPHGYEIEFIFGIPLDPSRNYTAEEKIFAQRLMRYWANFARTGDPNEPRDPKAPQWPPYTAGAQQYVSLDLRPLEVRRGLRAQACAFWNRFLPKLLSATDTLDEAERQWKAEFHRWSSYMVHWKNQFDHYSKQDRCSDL

A word on the inhibition: it is the drop in the measured response relative to a control, in per cent. What is called EC50 is the concentration at which the effect is half-maximal. The term IC50 denotes the concentration needed to halve the response being measured. The low end stands for greater potency, the high end for weaker potency. With `Oc1cc(O)cc(/C=C/c2ccc(Nc3c4c(nc5cc(Cl)ccc35)CCCC4)cc2)c1`, the result in the data set with Microglia [1], in the data set with Astrocyte [7], with Primary glial cell [10], in the data set on Primary glial cell [12] and with Primary glial cell [13] was Active. The Activity result with Astrocyte [2] is “Dose-dependent effect”; in [5] it was “Non-Toxic”; in the data set with HepG2, “Toxic”; in the data set on Microglia [8], “Dose-dependent effect”; in the data set on Primary glial cell [9] it was “Dose-dependent effect”. Besides, the inhibition result in data set [3] was “inactive”. In addition, in data set [4], the EC50 was greater than 5000 µM. This compound showed an IC50 on Acetylcholinesterase [6] of 8.8 µM. For the same compound, in data set [11], the inhibition is 31.2%.
Take `Oc1cc(O)cc(CCc2ccc(Nc3c4c(nc5cc(Cl)ccc35)CCCC4)cc2)c1`: the inhibition entry in data set [3] was “inactive”. In addition, the EC50 in data set [4] was greater than 5000 µM. The compound further returned an IC50 against Acetylcholinesterase [6] of 1.3 µM. Also, the Activity entry (in the data set with HepG2; in data set [14]) was “Toxic” each time. Further, in data set [11], the inhibition amounted to 37.3%.
`COc1ccc2nc3c(c(N)c2c1)CCCC3` registered an inhibition in data set [11] of less than 5%.
Consider `COc1cc(/C=C/c2ccc(Nc3c4c(nc5ccccc35)CCCC4)cc2)cc(OC)c1`, for which the inhibition result (in [3]; at Acetylcholinesterase [15]) was “inactive” in each case. The Activity result (in the data set with HepG2; in data set [14]) was “Toxic” throughout.
What is called Kd is the constant that tells how readily two partners part at equilibrium. Higher therefore signals a looser complex. For the compound `COc1cc(CCc2ccc(Nc3c4c(nc5cc(Cl)ccc35)CCCC4)cc2)cc(OC)c1`, the inhibition result in data set [3] was “inactive”. This compound gave a Kd at Acetylcholinesterase [16] of 7.31 µM. The Activity result (in data set [17]; with HepG2) was “Toxic” each time. Also, the EC50 in data set [4] was 155 µM. This compound also displayed a half-inhibitory concentration (IC50) on Acetylcholinesterase [6] of 0.8 µM. The inhibition in data set [11] was 17.6%.
For `COc1cc(CCc2ccc(Nc3c4c(nc5ccccc35)CCCC4)cc2)cc(OC)c1`, the inhibition entry in data set [3] was “inactive”. Besides, the Activity entry (in [17]; with HepG2) was “Toxic” throughout. It took 14.2 µM to reach half-maximal inhibition against Acetylcholinesterase [6] (IC50).
For the compound `Oc1ccc(/C=C/c2cc(O)cc(O)c2)cc1` [RESVERATROL], the inhibition entry (in data set [18]; on Acetylcholinesterase [15]) was “inactive” in each case. Further, in data set [4], the EC50 was determined as 25.6 µM. For the same compound, the Activity entry with HepG2 is given as “Non-Toxic”. The compound further showed an inhibition in data set [11] of 30%.
Take `CC(=O)N[C@@H](CS)C(=O)O` [ACETYLCYSTEINE]: in data set [4], the EC50 was determined as 28 µM.
As to `Cc1c(C)c2c(c(C)c1O)CCC(C)(C(=O)O)O2` (stereo unspecified) [TROLOX], in data set [4], the EC50 is 16.2 µM.
Consider `COc1cc(/C=C/c2ccc(Nc3c4c(nc5cc(Cl)ccc35)CCCC4)cc2)cc(OC)c1`, for which the inhibition result (in [3]; at Acetylcholinesterase [15]) was “inactive” throughout. Further, the Activity entry in data set [17] was “Toxic”. For the same compound, in [19], the viability at 24 h, up to 50 µM came to 70%. Besides, the inhibition in data set [11] was determined as 21.6%.
With `COc1cc(/C=C/c2ccc(Nc3c4c(nc5ccc(OC)cc35)CCCC4)cc2)cc(OC)c1`, the inhibition entry (in data set [3]; at Acetylcholinesterase [15]) was “inactive” in each case. For the same compound, the Activity entry (in [17]; in the data set with HepG2) was “Toxic” throughout.
`COc1cc(CCc2ccc(Nc3c4c(nc5ccc(OC)cc35)CCCC4)cc2)cc(OC)c1`: the inhibition result (in data set [3]; at Acetylcholinesterase [15]) was “inactive” in each case. Besides, the Activity entry (in [17]; with HepG2) was “Toxic” each time.
